This note sets out measurements from ChEMBL document CHEMBL1148040, “New lignans from Anogeissus acuminata with HIV-1 reverse transcriptase inhibitory activity” (J Nat Prod, 1994).

The target of assay [1] is T1, Human immunodeficiency virus type 1 reverse transcriptase (Human immunodeficiency virus 1, UniProt Q72547). In words: Inhibition of HIV1 reverse transcriptase. The procedure, abridged: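 HIV-1 RT inhibition was measured by a previously published method. Each value is the mean of three experiments, each run in duplicate. Test levels reached 250 µg/ml in the assay mixture.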

The next assay concerns LNCaP. The assay is described as follows: Cytotoxicity against human LNCAP cells. As to conditions: read-out: ED50 (the source's name); call rule not given here. In kind it is functional.
The nature of assay [2]: Inhibition of HIV2 reverse transcriptase. The arrangement: species or system Human immunodeficiency virus 2.
The test system of another assay is P388. The assay is described as follows: Cytotoxicity against mouse P388 cells. In kind it is functional. The settings on record: read-out: ED50 (the source's name).
For assay [3], the target named is Human immunodeficiency virus type 1 reverse transcriptase (Human immunodeficiency virus 1) (UniProt Q72547). The assay is described as follows: Inhibition of HIV1 reverse transcriptase at 150 ug/ml. The procedure, abridged:
(§1)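 HIV-1 reverse transcriptase inhibition, run by an assay procedure the authors described earlier. Each test concentration was run in duplicate in three separate experiments, and the reported value is the average of the three experiments.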

The subject of the next assay is A-431. The assay is described as follows: Cytotoxicity against human A431 cells. In kind it is functional. The settings on record: read-out: ED50 (the source's name).
In assay [4] the target is Human immunodeficiency virus type 1 reverse transcriptase (Human immunodeficiency virus 1) (UniProt Q72547). In words: Inhibition of HIV1 reverse transcriptase at 20 ug/ml. The procedure, abridged: as §1
For another assay, the system named is Lu1. In words: Cytotoxicity against human Lu1 cells. In kind it is functional. The settings on record: read-out: ED50 (the source's name).
The next assay concerns SK-MEL-2. The assay is described as follows: Cytotoxicity against human SK-MEL-2 cells. The settings on record: read-out: ED50 (the source's name). In kind it is functional.
For assay [5], the target named is Human immunodeficiency virus type 1 reverse transcriptase (Human immunodeficiency virus 1) (UniProt Q72547). In words: Inhibition of HIV1 reverse transcriptase at 40 ug/ml. A digest of the protocol: as §1
Assay [6] shares this target. The assay is described as follows: Inhibition of HIV1 reverse transcriptase at 60 ug/ml. The procedure, abridged:
as §1

For assay [7], the target named is T1, Human immunodeficiency virus type 1 reverse transcriptase. In words: Inhibition of drug-resistant HIV1 reverse transcriptase.
The target of assay [8] is Human immunodeficiency virus type 1 reverse transcriptase (Human immunodeficiency virus 1) (UniProt Q72547). The assay is described as follows: Inhibition of HIV1 reverse transcriptase at 100 ug/ml. A digest of the protocol: as §1
Assay [9] shares this target. The assay is described as follows: Inhibition of HIV1 reverse transcriptase at 250 ug/ml. The procedure, abridged: as §1
Another assay has as its system KB. The assay is described as follows: Cytotoxicity against human KB cells. In kind it is functional. As to conditions: read-out: ED50 (the source's name).
The nature of assay [10]: Cytotoxicity against human KBV1 cells in presence of vinblastine. In kind it is functional. As to conditions: KB-V1, read-out: ED50 (the source's name).
In assay [11] the target is Human immunodeficiency virus type 1 reverse transcriptase (Human immunodeficiency virus 1) (UniProt Q72547). In words: Inhibition of HIV1 reverse transcriptase at 80 ug/ml. The procedure, abridged: as §1
Assay [12] is described as follows: Cytotoxicity against human U373 cells. In kind it is functional, U-373MG ATCC. As to conditions: U373 MG, read-out: ED50 (the source's name).
The target in assay [13] is Human immunodeficiency virus type 1 reverse transcriptase (Human immunodeficiency virus 1) (UniProt Q72547). The assay is described as follows: Inhibition of HIV1 reverse transcriptase at 200 ug/ml. A digest of the protocol:
as §1

Assay [14] can be described thus: Cytotoxicity against human Col1 cells. In kind it is functional. As to conditions: read-out: ED50 (the source's name).
The subject of another assay is ZR-75-1. In words: Cytotoxicity against human ZR-75-1 cells. In kind it is functional. The settings on record: read-out: ED50 (the source's name).
Assay [15] in a line: Cytotoxicity against human KBV1 cells in absence of vinblastine. In kind it is functional. As to conditions: KB-V1, read-out: ED50 (the source's name).
The test system of another assay is HT-1080. In words: Cytotoxicity against human HT1080 cells. In kind it is functional. The settings on record: read-out: ED50 (the source's name).
A short description of assay [16]: Cytotoxicity against human BC1 cells. In kind it is functional. The settings on record: read-out: ED50 (the source's name).

Converted amounts (≈) assume the structure as drawn.

On to `COc1cc(C[C@@H](CO)[C@H](CO)Cc2ccc(O)c(OC)c2)ccc1O` [(+)-SECOISOLARICIRESINOL], for which, in assay [1], the IC50 result is “Not Active”.
For the compound `C=C(Cc1ccc2c(c1)OCO2)C(=C)Cc1ccc(O)cc1O` [ANOLIGNAN A], the EC50 in the assay with LNCaP was 10.8 µg/mL (≈ 34.8 µM); in the assay with P388, > 20 µg/mL; with A-431, > 20 µg/mL; with Lu1, 15.8 µg/mL (≈ 50.9 µM); in the assay with SK-MEL-2 it was 7.6 µg/mL (≈ 24.5 µM); in the assay with KB, > 20 µg/mL. Also, the EC50 in assay [10] is > 20 µg/mL; in assay [12], 13.5 µg/mL (≈ 43.5 µM); in assay [14] it was 16.8 µg/mL (≈ 54.1 µM); in the assay on ZR-75-1, 6.1 µg/mL (≈ 19.7 µM); in assay [15], > 20 µg/mL; with HT-1080, 13.1 µg/mL (≈ 42.2 µM). Also, the EC50 in assay [16] was found to be 4.3 µg/mL (≈ 13.9 µM). Besides, the values for the half-maximal inhibitory concentration (IC50) in assay [2], in assay [1] (read-out: IC50 (converted)) and in assay [7] were 156.9 µg/mL (≈ 506 µM), 195 µM and 342 µM, respectively. Further, the inhibition came to 80.8% in assay [3]; 4.1% in assay [4]; 33.8% in assay [5]; 51.5% in assay [6]; 73.9% in [8]; 97.4% in assay [9]. For the same compound, the inhibition turned out to be 68.3% in [11] and 92.8% in assay [13].
As to `C=C(Cc1ccc(O)cc1)C(=C)Cc1ccc(O)cc1` [ANOLIGNAN B], the EC50 with LNCaP was 8.7 µg/mL (≈ 32.7 µM); in the assay on P388 it was 1 µg/mL (≈ 3.75 µM); with A-431, > 20 µg/mL; in the assay on Lu1, 11.1 µg/mL (≈ 41.7 µM); with SK-MEL-2, 19 µg/mL (≈ 71.3 µM); in the assay on KB, > 20 µg/mL. Also, the EC50 in [10] was > 20 µg/mL; in assay [12], 5.7 µg/mL (≈ 21.4 µM); in assay [14], 18 µg/mL (≈ 67.6 µM); in the assay with ZR-75-1, > 20 µg/mL; in [15] it was > 20 µg/mL; in the assay with HT-1080, 4.7 µg/mL (≈ 17.6 µM). Further, the EC50 in assay [16] amounted to 5.1 µg/mL (≈ 19.1 µM). Moreover, the inhibition in assay [3] was found to be 31.2%; in assay [4], 10%; in assay [5], 17.7%; in assay [6], 25.5%; in [8], 27.4%; in [11], 20.9%. In addition, the inhibition in assay [13] turned out to be 32.9%. The half-inhibitory concentration (IC50) in [1] (read-out: IC50 (converted)) is 4020 µM.
For the compound `C[C@@H]1[C@H](C)[C@H](c2ccc(O)cc2)O[C@@H]1c1ccc(O)cc1` [ANOLIGNAN C], the EC50 is 10.8 µg/mL (≈ 38 µM) with LNCaP; > 20 µg/mL in the assay on P388; > 20 µg/mL in the assay with A-431; 15.8 µg/mL (≈ 55.6 µM) in the assay on Lu1; 7.6 µg/mL (≈ 26.7 µM) in the assay with SK-MEL-2; > 20 µg/mL in the assay on KB. The EC50 in assay [10] was > 20 µg/mL; in assay [12], 18.5 µg/mL (≈ 65.1 µM); in [14], 16.8 µg/mL (≈ 59.1 µM); in the assay with ZR-75-1, 6.1 µg/mL (≈ 21.5 µM); in [15], > 20 µg/mL; with HT-1080 it was 13.1 µg/mL (≈ 46.1 µM). Besides, in assay [16], the EC50 was > 20 µg/mL. The concentration for half-maximal inhibition (IC50) entry in [1] was “Not Active”.

For orientation: IC50 means the point on the concentration scale where inhibition reaches its midpoint. By inhibition is commonly meant the change of the read-out against control, counted positive when it falls. Read a high inhibition as strong suppression.
